Tests used:
Assay type in all cases: ADME, organism-based
[1] = Half life in MRP2 knockout Sprague-Dawley rat at 5 mg/kg, iv by LC-MS/MS analysis; design: dose 5 mg/kg, route intravenous; details: in vivo
How it was run: (§1)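 Male Sprague-Dawley knockout rats or wild-type rats matched for age and weight, with femoral artery and vein cannulas. Crossover design: sulfasalazine 5 mg/kg iv bolus (water, pH 9–10) on day 0, then 20 mg/kg oral gavage (0.5% carboxymethyl cellulose in PBS, pH 7.4) on day 3. Arterial plasma collected 0–24 h. Sulfasalazine and sulfapyridine measured by LC-MS/MS; noncompartmental parameters; mean ± S.D., n = 4 to 8.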

[2] = Half life in wild-type Sprague-Dawley rat at 5 mg/kg, iv by LC-MS/MS analysis; design: dose 5 mg/kg, route intravenous; details: in vivo; how it was run: as §1
[3] = Tmax in MRP2-deficient Wistar rat at 5 mg/kg, po by LC-MS/MS analysis; design: dose 5 mg/kg, route oral; details: in vivo
[4] = AUC (infinity) in MDR1A knockout Sprague-Dawley rat at 5 mg/kg, iv by LC-MS/MS analysis; design: time infinity, dose 5 mg/kg, route intravenous; details: plasma
How it was run: (§2)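 Male Sprague-Dawley knockout or age/weight-matched wild-type rats with femoral artery and vein cannulas. Crossover design: day 0 i.v. bolus 5 mg/kg sulfasalazine in water at pH 9–10, then day 3 gavage 20 mg/kg in 0.5% carboxymethyl cellulose/PBS pH 7.4. Arterial plasma was sampled to 24 h. Sulfasalazine and sulfapyridine were measured by LC-MS/MS (1–5000 ng/ml). Parameters are noncompartmental; n = 4–8, mean ± S.D.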

[5] = Cmax in MRP2 knockout Sprague-Dawley rat at 20 mg/kg, po by LC-MS/MS analysis; design: dose 20 mg/kg, route oral; details: in vivo; how it was run: as §2
[6] = Half life in MRP2 knockout Sprague-Dawley rat at 20 mg/kg, po by LC-MS/MS analysis; design: dose 20 mg/kg, route oral; details: in vivo; how it was run: as §1
[7] = Volume of distribution at steady state in MRP2 knockout Sprague-Dawley rat at 5 mg/kg, iv by LC-MS/MS analysis; design: dose 5 mg/kg, route intravenous; details: in vivo, read-out: Vdss; how it was run: as §1
[8] = Oral bioavailability in MDR1A knockout Sprague-Dawley rat at 20 mg/kg by LC-MS/MS analysis; details: in vivo; how it was run: as §1
[9] = Half life in MDR1A knockout Sprague-Dawley rat at 5 mg/kg, iv by LC-MS/MS analysis; design: dose 5 mg/kg, route intravenous; details: in vivo; how it was run: as §1
[10] = Tmax in MRP2 knockout Sprague-Dawley rat at 20 mg/kg, po by LC-MS/MS analysis; design: dose 20 mg/kg, route oral; details: in vivo
How it was run: (§3)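 Male Sprague-Dawley rats (knockout or wild type, matched for age and weight) with femoral artery and vein cannulas, recovered ≥2 days. In an i.v./oral crossover with a 3-day washout, sulfasalazine was given by oral gavage at 20 mg/kg in 0.5% carboxymethyl cellulose/PBS pH 7.4. Arterial plasma was sampled 0–24 h and analysed by LC-MS/MS (1–5000 ng/ml). Noncompartmental analysis; n = 4 to 8.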

[11] = Oral bioavailability in BCRP knockout […]; details: in vivo
[12] = Half life in wild-type Wistar rat at 5 mg/kg, po by LC-MS/MS analysis; design: dose 5 mg/kg, route oral; details: in vivo
How it was run: (§4)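 Male Wistar wild-type rats and Mrp2-deficient TR⁻ rats with femoral artery and vein cannulas. Sulfasalazine given as an iv bolus (5 mg/kg, water at pH 9–10) and by oral gavage, each followed by arterial plasma sampling over 24 h. Sulfasalazine and sulfapyridine measured by LC-MS/MS; noncompartmental parameters; mean ± S.D., n = 3.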

[13] = Clearance in wild-type Wistar rat at 5 mg/kg, iv by LC-MS/MS analysis; design: dose 5 mg/kg, route intravenous; details: in vivo
How it was run: (§5)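 Male Wistar wild-type or Mrp2-deficient TR⁻ rats with femoral artery and vein cannulas. Sulfasalazine was given as a 5 mg/kg i.v. bolus and as a 20 mg/kg oral dose. Arterial plasma was sampled to 24 h and analysed for parent and sulfapyridine by LC-MS/MS. Noncompartmental parameters; n = 3, mean ± S.D.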

[14] = AUC (infinity) in MDR1A knockout Sprague-Dawley rat at 20 mg/kg, po by LC-MS/MS analysis; design: time infinity, dose 20 mg/kg, route oral; details: plasma; how it was run: as §2
[15] = AUC (infinity) in wild-type Wistar rat at 5 mg/kg, po by LC-MS/MS analysis; design: time infinity, dose 5 mg/kg, route oral; details: plasma
[16] = Volume of distribution at steady state in wild-type Wistar rat at 5 mg/kg, iv by LC-MS/MS analysis; design: dose 5 mg/kg, route intravenous; details: in vivo, read-out: Vdss; how it was run: as §4
[17] = Oral bioavailability in MRP2-deficient Wistar rat at 5 mg/kg by LC-MS/MS analysis; details: in vivo; how it was run: as §4
[18] = Clearance in wild-type Sprague-Dawley rat at 5 mg/kg, iv by LC-MS/MS analysis; design: dose 5 mg/kg, route intravenous; details: in vivo; how it was run: as §2
[19] = AUC (infinity) in MRP2 knockout Sprague-Dawley rat at 5 mg/kg, iv by LC-MS/MS analysis; design: time infinity, dose 5 mg/kg, route intravenous; details: plasma; how it was run: as §2
[20] = Oral bioavailability in wild-type Wistar rat at 5 mg/kg by LC-MS/MS analysis; details: in vivo; how it was run: as §4
[21] = AUC (infinity) in wild-type Wistar rat at 5 mg/kg, iv by LC-MS/MS analysis; design: time infinity, dose 5 mg/kg, route intravenous; details: plasma; how it was run: as §5
[22] = Clearance in BCRP knockout Sprague-Dawley rat at 5 mg/kg, iv by LC-MS/MS analysis; design: dose 5 mg/kg, route intravenous; details: in vivo; how it was run: as §2
[23] = Half life in MRP2-deficient Wistar rat at 5 mg/kg, po by LC-MS/MS analysis; design: dose 5 mg/kg, route oral; details: in vivo; how it was run: as §4
[24] = Half life in BCRP knockout Sprague-Dawley rat at 5 mg/kg, iv by LC-MS/MS analysis; design: dose 5 mg/kg, route intravenous; details: in vivo; how it was run: as §1
[25] = AUC (infinity) in BCRP knockout Sprague-Dawley rat at 5 mg/kg, iv by LC-MS/MS analysis; design: time infinity, dose 5 mg/kg, route intravenous; details: plasma; how it was run: as §2
[26] = Oral bioavailability in wild-type Sprague-Dawley rat at 20 mg/kg by LC-MS/MS analysis; details: in vivo; how it was run: as §1
[27] = AUC (infinity) in MRP2-deficient Wistar rat at 5 mg/kg, po by LC-MS/MS analysis; design: time infinity, dose 5 mg/kg, route oral; details: plasma
[28] = Volume of distribution at steady state in MRP2-deficient Wistar rat at 5 mg/kg, iv by LC-MS/MS analysis; design: dose 5 mg/kg, route intravenous; details: in vivo, read-out: Vdss; how it was run: as §4
[29] = Half life in wild-type Sprague-Dawley rat at 20 mg/kg, po by LC-MS/MS analysis; design: dose 20 mg/kg, route oral; details: in vivo; how it was run: as §1
[30] = Clearance in MRP2-deficient Wistar rat at 5 mg/kg, iv by LC-MS/MS analysis; design: dose 5 mg/kg, route intravenous; details: in vivo; how it was run: as §5
[31] = Clearance in MRP2 knockout Sprague-Dawley rat at 5 mg/kg, iv by LC-MS/MS analysis; design: dose 5 mg/kg, route intravenous; details: in vivo; how it was run: as §2
[32] = Volume of distribution at steady state in BCRP knockout Sprague-Dawley rat at 5 mg/kg, iv by LC-MS/MS analysis; design: dose 5 mg/kg, route intravenous; details: in vivo, read-out: Vdss; how it was run: as §1
[33] = Cmax in MDR1A knockout Sprague-Dawley rat at 20 mg/kg, po by LC-MS/MS analysis; design: dose 20 mg/kg, route oral; details: in vivo; how it was run: as §2
[34] = Tmax in BCRP knockout Sprague-Dawley rat at 20 mg/kg, po by LC-MS/MS analysis; design: dose 20 mg/kg, route oral; details: in vivo; how it was run: as §3
[35] = AUC (infinity) in wild-type Sprague-Dawley rat at 20 mg/kg, po by LC-MS/MS analysis; design: time infinity, dose 20 mg/kg, route oral; details: plasma; how it was run: as §2
[36] = Tmax in MDR1A knockout Sprague-Dawley rat at 20 mg/kg, po by LC-MS/MS analysis; design: dose 20 mg/kg, route oral; details: in vivo; how it was run: as §3
[37] = Half life in wild-type Wistar rat at 5 mg/kg, iv by LC-MS/MS analysis; design: dose 5 mg/kg, route intravenous; details: in vivo; how it was run: as §4

- half-life [1]: 4.3 h
- half-life [2]: 1.6 h
- Tmax [3]: 0.25 h
- AUC(0-inf) [4]: 6260 ng·h/mL
- Cmax [5]: 320 ng/mL
- half-life [6]: 3.8 h
- Vd [7]: 1.3 L/kg
- bioavailability [8]: 2.8%
- half-life [9]: 1 h
- Tmax [10]: 0.25 h
- bioavailability [11]: 37%
- half-life [12]: 2.1 h
- clearance [13]: 6.8 mL/min/kg
- AUC(0-inf) [14]: 711 ng·h/mL
- AUC(0-inf) [15]: 1810 ng·h/mL
- Vd [16]: 0.244 L/kg
- bioavailability [17]: 1.5%
- clearance [18]: 10.4 mL/min/kg
- AUC(0-inf) [19]: 4320 ng·h/mL
- bioavailability [20]: 3.8%
- AUC(0-inf) [21]: 12300 ng·h/mL
- clearance [22]: 7.8 mL/min/kg
- half-life [23]: 2.3 h
- half-life [24]: 1.4 h
- AUC(0-inf) [25]: 10700 ng·h/mL
- bioavailability [26]: 1.4%
- AUC(0-inf) [27]: 462 ng·h/mL
- Vd [28]: 0.839 L/kg
- half-life [29]: 2.6 h
- clearance [30]: 10.9 mL/min/kg
- clearance [31]: 22 mL/min/kg
- Vd [32]: 0.408 L/kg
- Cmax [33]: 213 ng/mL
- Tmax [34]: 0.6 h
- AUC(0-inf) [35]: 562 ng·h/mL
- Tmax [36]: 0.3 h
- half-life [37]: 1.5 h
Compound: O=C(O)c1cc(/N=N/c2ccc(S(=O)(=O)Nc3ccccn3)cc2)ccc1O [SULFASALAZINE]
